Test results reported in ChEMBL document CHEMBL1944515 (J Med Chem, 2012).
Active and inactive are the calls of the source. The rule behind the calls is not given here.

Columns and labels:
[1] = test system: HL-60; test: Cytotoxicity against human HL60 cells after 72 hrs by MTT assay; format: functional, cell-based; details: HL-60, 72 h
[2] = test system: MCF7; test: Cytotoxicity against human MCF7 cells after 72 hrs by MTT assay; format: functional, cell-based; details: MCF7, 72 h
[3] = test system: HT-29; test: Cytotoxicity against human HT-29 cells after 72 hrs by MTT assay; format: functional, cell-based; details: HT-29, 72 h
[4] = species on record: Bos taurus; test: Displacement of [3H]colchicine from bovine tubulin at 5 uM by DEAE-cellulose filter method
Procedure, shortened: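 Inhibition of [3H]colchicine binding was measured in mixtures of 1 μM tubulin, 5 μM [3H]colchicine and 5 μM test compound. Results are percent inhibition of binding.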

[5] = test system: LoVo; test: Resistance ratio of IC50 for human doxorubicin-resistant LoVo cells to human LoVo cells; format: functional
[6] = Cytotoxicity against human A549-T12 cells after 72 hrs by MTT assay; format: functional, cell-based; details: A549, 72 h
Procedure, shortened: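 Cells seeded at 8 × 10^3 per well and left 18 h at 37 °C, 5% CO2, then given fresh medium with compound at a range of concentrations for 72 h; DMSO at most 0.25% final. Viability read by MTT relative to 0.25% DMSO-treated cells. […] LoVoDoxo kept in Ham's F12 with 0.1 μg/mL doxorubicin; A549-T12 kept in DMEM with 12 nM paclitaxel.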

[7] = test system: HeLa; test: Induction of cell cycle arrest in human HeLa cells assessed as increase in G2/M phase cells after 24 hrs by flow cytometry; format: functional, cell-based
Procedure, shortened: (§1)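 5 × 10^5 exponentially growing HeLa cells were treated with 15–250 nM for 24 h, fixed in ice-cold 70% ethanol, then treated with lysis buffer containing RNase A and 0.1% Triton X-100. PI staining of DNA content, read by flow cytometry. Mean ± SEM of three independent experiments.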

[8] = test system: HeLa; test: Induction of cell cycle arrest in human HeLa cells assessed as increase in G2/M phase cells at 30 nM after 24 hrs by flow cytometry; format: functional, cell-based; procedure, shortened: as §1
[9] = test system: HeLa; test: Induction of cell cycle arrest in human HeLa cells assessed as G2/M phase cells at 60 nM after 24 hrs by flow cytometry; format: functional
Procedure, shortened: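 Exponentially growing HeLa cells (5 × 10^5) were treated 24 h at 15–250 nM. Cells were fixed in ice-cold 70% ethanol, lysed with RNase A/0.1% Triton X-100 buffer and stained with propidium iodide. DNA content was measured by flow cytometry to score G2/M fraction. Mean ± SEM of three independent experiments.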

[10] = test system: HeLa; test: Induction of cell cycle arrest in human HeLa cells assessed as decrease in S phase cells at 15 to 250 nM after 24 hrs by flow cytometry; format: functional, cell-based; procedure, shortened: as §1
[11] = test system: HeLa; test: Induction of cell cycle arrest in human HeLa cells assessed as increase in cyclin B1 expression at 50 to 100 nM after 24 to 48 hrs by Western blot analysis; format: functional, cell-based
Procedure, shortened: (§2)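 HeLa cells were treated for 24 or 48 h, washed in ice-cold PBS and lysed on ice for 30 min; lysates were spun at 15000g, 4 °C. 20 μg protein per lane on SDS-PAGE (7.5–15%), then PVDF. Blocked overnight at 4 °C, primary antibodies 2 h at room temperature, peroxidase secondary 60 min, ECL detection. Blots were reprobed for β-actin as loading control.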

[12] = test system: HeLa; test: Induction of apoptosis in human HeLa cells assessed as decrease in cdc25c level at 50 to 100 nM after 24 hrs by Western blot analysis; format: functional, cell-based; details: in the assay text read “48 hrs” for “24 hrs”; procedure, shortened: as §2
[13] = test system: HeLa; test: Induction of apoptosis in human HeLa cells assessed as early apoptotic cells at 100 nM after 48 hrs by FITC conjugated annexin-V/PI staining-based flow cytometry (reference value: 9.6%); format: functional
Procedure, shortened: (§3)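 Flow cytometry of HeLa cells after 24 or 48 h exposure, double-stained with annexin-V-FITC and propidium iodide. Excitation at 488 nm, emission at 525 nm (FITC) and 585 nm (PI). Quadrants scored as live, early apoptotic, late apoptotic or necrotic cells.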

[14] = test system: HeLa; test: Induction of necrosis in human HeLa cells assessed as necrotic cells at 100 nM after 48 hrs by FITC conjugated annexin-V/PI staining-based flow cytometry (reference value: 0.7%); format: functional; procedure, shortened: as §3
[15] = test system: HeLa; test: Induction of apoptosis in human HeLa cells assessed as increase in annexin-V positive apoptotic cells after 24 to 48 hrs by FITC conjugated annexin-V/PI staining-based flow cytometry; format: functional, cell-based; procedure, shortened: as §3
[16] = test system: HeLa; test: Induction of apoptosis in human HeLa cells assessed as increase in annexin-V positive apoptotic cells at 50 to 100 nM by FITC conjugated annexin-V/PI staining-based flow cytometry; format: functional, cell-based; details: TDE = time-dependent effect; procedure, shortened: as §3
[17] = test system: HeLa; test: Induction of mitochondrial depolarization in human HeLa cells assessed as JC1 monomer level after 48 hrs by JC1-based fluorescent staining (reference value: 0.8%); format: functional
Procedure, shortened: (§4)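 Mitochondrial membrane potential in HeLa cells after 24 or 48 h incubation, measured with the JC-1 dye by flow cytometry. Aggregates read as red (590 nm) and monomers as 530 nm; output is the percentage of depolarized cells. Mean ± SEM of three independent experiments.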

[18] = test system: HeLa; test: Induction of mitochondrial depolarization in human HeLa cells after 24 to 48 hrs by JC1-based fluorescent staining; format: functional, cell-based; procedure, shortened: as §4
[19] = test system: HeLa; test: Induction of ROS production in human HeLa cells at 50 to 100 nM after 24 to 48 hrs by HE staining-based flow cytometry; format: functional, cell-based
Procedure, shortened: (§5)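 HeLa cells were exposed for 24 or 48 h, then stained with hydroethidine or H2-DCFDA for ROS and read by flow cytometry. DMSO ≤0.25%. Mean ± SEM of three independent experiments.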

[20] = test system: HeLa; test: Induction of ROS production in human HeLa cells at 50 to 100 nM after 24 to 48 hrs by H2-DCFDA staining-based flow cytometry; format: functional, cell-based; procedure, shortened: as §5
[21] = test system: HeLa; test: Induction of apoptosis in human HeLa cells assessed as PARP cleavage at 50 to 100 nM after 24 to 48 hrs by Western blot analysis; format: functional, cell-based; procedure, shortened: as §2
[22] = test system: HeLa; test: Induction of apoptosis in human HeLa cells assessed as decrease in XIAP protein expression at 50 to 100 nM after 24 to 48 hrs by Western blot analysis; format: functional, cell-based; procedure, shortened: as §2
[23] = test system: HeLa; test: Induction of apoptosis in human HeLa cells assessed as caspase9 activation at 50 to 100 nM after 24 to 48 hrs by Western blot analysis; format: functional, cell-based; procedure, shortened: as §2
[24] = test system: HeLa; test: Induction of apoptosis in human HeLa cells assessed as change in Bax protein expression at 50 to 100 nM after 24 to 48 hrs by Western blot analysis; format: functional, cell-based; procedure, shortened: as §2
[25] = test system: HT-29; test: Anticancer activity against human HT-29 cells xenografted in BALB/c nude mouse assessed as tumor growth inhibition at 100 mg/kg, ip administered on days 0,2 and 4 relative to vehicle treated control; format: functional; details: HT-29, ip, route intraperitoneal, read-out: TGI
Procedure, shortened: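 HT-29 cells in log phase, suspended at 1 × 10^7 cells/mL in serum-free RPMI 1640, were inoculated (0.2 mL) into dorsal hypodermis of nude mice. At ~300 mm3, 18 mice were randomised to vehicle or two treatment groups (six per group). Dosing was 100 mg/kg ip in DMSO (0.01 mL/g) on days 0, 2 and 4. Caliper tumour volume V = LW²/2 and body weight were tracked versus vehicle.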

`CCOc1ccc(-c2nnnn2-c2cc(OC)c(OC)c(OC)c2)cc1` showed an IC50 [1] of 1.3 nM, an IC50 [2] of 2.3 nM and an IC50 [3] of 2.8 nM. For the same compound, the inhibition [4] was 78%, the “Ratio IC50” value [5] was 0.64 and the IC50 [6] was 8.2 nM. For the same compound, the Activity [7] was “Dose-dependent effect”, the Activity [8] was “Active” and the Activity [9] was greater than 80%. For the same compound, the Activity [10] was “Active”, the Activity [11] was “Active” and the Activity [12] was “Active”. The Activity [13] was 34.4%, the Activity [14] was 1.8% and the Activity [15] was “Dose-dependent effect”. The Activity [16] was “tde”, the Activity [17] was 19.1% and the Activity [18] was “Dose-dependent effect”. The Activity [19] was “Active”, the Activity [20] was “Active” and the Activity [21] was “Active”. For the same compound, the Activity [22] was “Active”, the Activity [23] was “Active” and the Activity [24] was “inactive”. The inhibition in vivo at 100 mg/kg [25] was 66%.
